In paper PMC6447837 (Cancer Science, 2019):

Assays:
A375 = assay: MTT antiviability assay; format: cell-based; settings: Homo sapiens, A-375, 72 h
MCF‐7 = assay: MTT antiviability assay; format: cell-based; settings: Homo sapiens, MCF7, 72 h
HCC1937 = settings: HCC1937, Triple negative breast cancer; mean ± SD; ref Zhang et al (2016) 35; cited from earlier work
Aspc‐1 = assay: MTT antiviability assay; format: cell-based; settings: Homo sapiens, ASPC1, 72 h
L929 = settings: L929, Mouse fibroblast (normal cell line); ref Zhang et al (2016) 35; cited from earlier work
ERK = assay: Western blot, ERK phosphorylation; format: cell-based, human; settings: Aspc‐1 and Bxpc‐3 cells, 12 hours
How it was run: (§1)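 Aspc-1 and Bxpc-3 cells were grown overnight in complete medium and treated with test compound for 12 h. Cells were lysed in RIPA buffer and protein was quantified. Lysates were run on SDS-PAGE and transferred to PVDF, then blocked 2 h in TBS-T with 5% non-fat milk. Blots were probed for pAKT Ser473, pERK Thr202/Tyr204, pSTAT3 Tyr705, the matching total proteins and β-actin. Detection was by enhanced chemiluminescence.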

AKT = assay: Western blot, AKT phosphorylation; format: cell-based, human; settings: Aspc‐1 and Bxpc‐3 cells, 12 hours
How it was run: as §1

[1] = Body weight during treatment in xenograft models; format: in vivo, NOD‐SCID mice; settings: Aspc‐1 and Bxpc‐3 xenograft models; 20 or 40 mg/kg/d p.o., 18 days
How it was run: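 Six‑week‑old female NOD‑SCID mice received 5 × 10⁶–1 × 10⁷ cells s.c. in the right flank and were grouped (6 per group) at about 200 mm³. Test compound in 25% (v/v) PEG400 plus 5% DMSO in deionized water was given by oral gavage once daily for 18 days, alongside vehicle controls. Mean body weight with SD was recorded.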

Fyn = Fyn (Homo sapiens, UniProt P06241); assay: Radiometric kinase IC50 assay; format: biochemical
Sequence of Fyn (P06241 whole entry): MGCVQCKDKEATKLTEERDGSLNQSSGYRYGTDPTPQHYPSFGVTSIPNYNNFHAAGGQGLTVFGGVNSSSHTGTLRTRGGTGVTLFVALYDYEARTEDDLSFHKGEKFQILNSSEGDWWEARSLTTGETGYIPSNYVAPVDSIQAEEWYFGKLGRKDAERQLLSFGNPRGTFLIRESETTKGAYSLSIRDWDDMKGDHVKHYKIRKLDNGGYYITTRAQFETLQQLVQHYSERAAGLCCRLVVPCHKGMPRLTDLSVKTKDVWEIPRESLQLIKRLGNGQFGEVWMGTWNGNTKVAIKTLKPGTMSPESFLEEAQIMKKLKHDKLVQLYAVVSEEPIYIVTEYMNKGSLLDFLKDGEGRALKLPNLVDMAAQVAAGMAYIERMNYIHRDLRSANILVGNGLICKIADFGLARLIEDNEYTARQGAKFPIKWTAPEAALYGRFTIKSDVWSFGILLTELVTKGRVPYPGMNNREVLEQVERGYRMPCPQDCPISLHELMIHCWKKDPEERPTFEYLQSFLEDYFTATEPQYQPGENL

MV4‐11 = settings: MV4‐11, Leukemia; mean ± SD; ref Zhang et al (2016) 35; cited from earlier work
SW1990 = assay: MTT antiviability assay; format: cell-based; settings: Homo sapiens, SW1990, 72 h
Bxpc‐3 = assay: MTT antiviability assay; format: cell-based; settings: Homo sapiens, BXPC-3, 72 h
PC‐9 = settings: PC‐9, Lung cancer; mean ± SD; ref Zhang et al (2016) 35; cited from earlier work
HT29 = settings: HT29, Colorectal carcinoma; mean ± SD; ref Zhang et al (2016) 35; cited from earlier work
FOSL1 = assay: Western blot, FOSL1 expression in intact cells; format: cell-based, human; settings: 12 hours
Lck = Lck (Homo sapiens, UniProt P06239); assay: Radiometric kinase IC50 assay; format: biochemical
Sequence of Lck (P06239 whole entry): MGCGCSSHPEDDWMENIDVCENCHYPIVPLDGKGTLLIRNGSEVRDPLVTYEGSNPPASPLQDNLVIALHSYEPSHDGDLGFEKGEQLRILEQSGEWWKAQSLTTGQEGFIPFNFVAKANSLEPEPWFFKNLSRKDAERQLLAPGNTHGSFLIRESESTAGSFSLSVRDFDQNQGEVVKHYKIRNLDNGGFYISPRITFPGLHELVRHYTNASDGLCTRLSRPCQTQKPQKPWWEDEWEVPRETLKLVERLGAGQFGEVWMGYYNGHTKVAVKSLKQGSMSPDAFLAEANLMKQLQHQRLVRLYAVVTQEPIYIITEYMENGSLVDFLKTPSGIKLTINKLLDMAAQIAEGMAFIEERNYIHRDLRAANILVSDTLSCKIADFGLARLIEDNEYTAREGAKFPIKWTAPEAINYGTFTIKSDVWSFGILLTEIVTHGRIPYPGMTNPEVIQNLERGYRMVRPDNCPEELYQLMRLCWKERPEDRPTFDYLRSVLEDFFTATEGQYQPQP

BT474 = settings: BT474, Breast cancer; ref Zhang et al (2016) 35; cited from earlier work
Aspc‐1 cells [2] = assay: EdU incorporation; format: cell-based, human; settings: 24 hours
How it was run: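 Cells were seeded overnight at 5000-8000 per well in 96-well plates, then exposed to test compound for 24 h. Cells were then incubated with EdU followed by Hoechst, using a commercial kit per manufacturer's instructions. EdU marks proliferating cells and Hoechst marks nuclei. The read-out was the percentage of EdU-positive cells, as mean of n = 3 with SD.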

MDA‐MB‐436 = assay: MTT antiviability assay; format: cell-based; settings: Homo sapiens, MDA-MB-436, 72 h
Capan‐2 = assay: MTT antiviability assay; format: cell-based; settings: Homo sapiens, Capan-2, 72 h
Src = assay: Immunohistochemistry of xenograft tumor tissues; format: in vivo, NOD‐SCID mice; settings: Aspc‐1 and Bxpc‐3 models; LY‐1816 and dasatinib 40 mg/kg/d p.o., gemcitabine 80 mg/kg/wk; IHC
STAT3 [3] = assay: Immunohistochemistry of xenograft tumor tissues; format: in vivo, NOD‐SCID mice; settings: Aspc‐1 and Bxpc‐3 models; LY‐1816 and dasatinib 40 mg/kg/d p.o., gemcitabine 80 mg/kg/wk; IHC
How it was run: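 Six-week-old female NOD-SCID mice received 5 × 10⁶ to 1 × 10⁷ cells s.c. in the right flank. Treatment began at about 200 mm³. Test compound (40 mg/kg/d) was given once daily by oral gavage in 25% PEG400 plus 5% DMSO in water. Tumors were resected at the end of dosing. Frozen sections were immunostained and imaged by light microscopy.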

STAT3 [4] = assay: Western blot, STAT3 phosphorylation; format: cell-based, human; settings: Aspc‐1 and Bxpc‐3 cells, 12 hours
How it was run: as §1

CFPAC = assay: MTT antiviability assay; format: cell-based; settings: Homo sapiens, 72 h
HPAF‐II = assay: MTT antiviability assay; format: cell-based; settings: Homo sapiens, 72 h
Aspc‐1 cells [5] = assay: Transwell invasion assay; format: cell-based, human
How it was run: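 Inserts were precoated with polymerized collagen type I. Cells were seeded on the insert bottom in serum‑free medium with serial dilutions of test compound or vehicle, with 10% FBS medium in the lower chamber. After one day, cells were stained with calcein‑AM and optical sections taken at 10‑μm intervals. Invasion was scored as cells moving >20 μm into collagen; n = 3, mean with SD.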

KG‐1a = assay: MTT antiviability assay; format: cell-based; settings: Homo sapiens, 72 h
HPAC = assay: MTT antiviability assay; format: cell-based; settings: Homo sapiens, 72 h
plc/prf/5 = settings: plc/prf/5, Hepatocarcinoma; ref Zhang et al (2016) 35; cited from earlier work
PANC‐1 = assay: MTT antiviability assay; format: cell-based; settings: Homo sapiens, PANC-1, 72 h
RAMOS = settings: Lymphoma, ref Zhang et al (2016) 35; cited from earlier work
205 other kinases = assay: Radiometric kinase assay, remaining panel; format: biochemical, human; settings: 205 other kinases of the panel; did not show activity

Cc1ccc(NC(=O)c2ccc(C)c(C(F)(F)F)c2)cc1C#Cc1nn(C2CCC(O)CC2)c2ncnc(N)c12 (stereo not drawn) [LY‐1816, N‐(3‐((4‐amino‐1‐(4‐hydroxycyclohexyl)‐1H‐pyrazolo[3,4‐d]pyrimidin‐3‐yl)ethynyl)‐4‐methylphenyl)‐4‐methyl‐3‐(trifluoromethyl)benzamide]
IC50 (A375): 134 ± 2 nM | IC50 (MCF‐7): > 10000 nM | IC50 (HCC1937): 455 ± 87 nM | IC50 (Aspc‐1): 54 ± 8 nM | IC50 (L929): > 10000 nM | phosphorylation of ERK (ERK): very weak or no impact on the phosphorylation of ERK and AKT | phosphorylation of AKT (AKT): very weak or no impact on the phosphorylation of ERK and AKT | body weight [1]: no significant decrease in body weight | IC50 (Fyn): 6 nM | IC50 (MV4‐11): 138 ± 15 nM | IC50 (SW1990): 42 ± 53 nM | IC50 (Bxpc‐3): 58 ± 11 nM | IC50 (PC‐9): 152 ± 41 nM | IC50 (HT29): 231 ± 12 nM | FOSL1 expression (FOSL1; 10 PDAC cell lines): downregulated the FOSL1 expression | FOSL1 expression (FOSL1; HT29 and HCT116 cells): relatively weak potency | IC50 (Lck): 14 nM | IC50 (BT474): > 10000 nM | DNA replication (EdU) (Aspc‐1 cells [2]): dose‐dependently suppress the DNA replication | IC50 (MDA‐MB‐436): > 10000 nM | IC50 (Capan‐2): 97 ± 14 nM | phosphorylation of Src in tumor tissues (Src): evidently reduced the phosphorylation of Src and STAT3 | phosphorylation of STAT3 in tumor tissues (STAT3 [3]): evidently reduced the phosphorylation of Src and STAT3 | phosphorylation of STAT3 (STAT3 [4]): significantly inhibit STAT3 phosphorylation | IC50 (CFPAC): 96 ± 60 nM | IC50 (HPAF‐II): 215 ± 31 nM | cell invasion (Aspc‐1 cells [5]): significantly suppressed the invasion | IC50 (KG‐1a): > 10000 nM | IC50 (HPAC): 45 ± 4 nM | IC50 (plc/prf/5): ~10000 nM | IC50 (PANC‐1): 123 ± 15 nM | IC50 (RAMOS): ~10000 nM | IC50 (205 other kinases): > 10000 nM
